Screens as filed in PubChem BioAssay.
Compounds with a hit are over-represented: about 11% of the library has one in this group of screens.
M1 antagonist – antagonists of rat M1 muscarinic receptor | Muscarinic acetylcholine receptor M1 (Rattus norvegicus), P08482 | CHO-M1 cells, Fluo-4 calcium, ACh EC80 antagonist mode; active compounds read low | B-score at 10 µM | 3.4% of 64,000 active | AID 628, 2007;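 active = calcium fluorescence response, raw or row-and-column corrected B-score, differing from the plate sample mean either way at a set confidence level, mostly lower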
Target sequence (P08482 whole entry, looked up): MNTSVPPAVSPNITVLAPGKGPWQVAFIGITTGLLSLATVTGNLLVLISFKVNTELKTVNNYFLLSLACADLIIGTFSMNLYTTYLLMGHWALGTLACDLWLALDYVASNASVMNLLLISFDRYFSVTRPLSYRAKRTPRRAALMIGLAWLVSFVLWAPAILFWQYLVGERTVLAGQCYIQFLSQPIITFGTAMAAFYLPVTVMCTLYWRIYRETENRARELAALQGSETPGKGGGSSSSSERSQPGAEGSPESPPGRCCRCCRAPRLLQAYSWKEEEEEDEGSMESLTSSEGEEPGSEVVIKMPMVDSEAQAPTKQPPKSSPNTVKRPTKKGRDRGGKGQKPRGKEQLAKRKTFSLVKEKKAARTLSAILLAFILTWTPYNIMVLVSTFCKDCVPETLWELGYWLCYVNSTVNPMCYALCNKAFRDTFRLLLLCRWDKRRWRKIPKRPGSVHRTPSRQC
SF-1 act – activators of human SF-1, primary screen, cell-based, CHO-K1, Gal4-SF-1 LBD, luciferase luminescence; Steroidogenic factor 1 (Homo sapiens), Q13285; CHO-K1 Gal4-SF-1 LBD luciferase reporter; % increase over DMSO SF-1-specific signal; activation, % at 10 µM; 1.9% of 65,000 active; AID 522, 2006;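 active = activation above the mean activation of all tested compounds plus 3 SD, cut at about 50% in these data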
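Material: Gal4–SF-1 LBD one-hybrid luciferase reporter in CHO-K1 cells | Amount: 4,000 cells per well | Compound dosing: 10 µM single point, 1% DMSO | Schedule: 20 h compound treatment, 37 °C | Measured by: SteadyLite luciferase luminescence | Evaluation: Percent activation versus DMSO | Control set: DMSO-treated SF-1-transfected cells as negative, DMSO-treated mock-transfected cells lacking SF-1 as background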
M1 agonist – M1 muscarinic receptor agonists, primary screen, CHO-M1 cells, Fluo-4 calcium, agonist mode. 3% of 64,000 active. Muscarinic acetylcholine receptor M1. Fluo-4 calcium fluorescence; active compounds read high. AID 626, 2007. B-score at 10 µM;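 active = fluorescence rise, raw or as B-score row- and column-corrected plate score, outside the 99.7% band of its plate's samples, either direction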
RORa activator – activators of orphan receptor RORA, primary screen, cell-based, luminescence; CHO-K1 Gal4-RORA LBD luciferase reporter; percent increase over mock-subtracted basal signal; Nuclear receptor ROR-alpha (Homo sapiens), P35398; activation, % at 10 µM; 1.5% of 65,000 active; AID 560, 2006;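 active = activation above the mean of all tested compounds plus 3 SD, cut at about 49% in these data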;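 also: 0% = DMSO-treated RORA cells and 100% = added signal equal to DMSO minus mock-transfected cells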
D1 allo mod – D1 CRE-luciferase signal change, two-sided – cell-based, HEK293 D1, dopamine EC30, D1 allosteric modulator project, primary screen; dopamine EC30 potentiation; actives deviate in either direction; B-score at 10 µM; 5.9% of 58,000 active; AID 641, 2007;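 active = luminescence count or its row- and column-corrected plate score outside the 99.7% band of the plate's sample wells, on either side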
Htt clearance – clearance of mutant huntingtin inclusions, primary screen, imaging, HeLa Exon1htt(103Q)mCFP, confocal imaging; aggregate imaging; zero = plate's median compound well; inhibition, % at 1.5 µM; 0.42% of 47,000 active;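 active = inhibition of aggregate fluorescence above about 70%, also judged a hit by eye on the cell image, limit read from the data, passing the limit was not always enough; inconclusive = no rule stated for this call; inactive = not judged a hit on image review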;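 also: cells exposed to compound for three days before fixation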
An asterisk follows results filed as active; i = inactive; ? = inconclusive; nt = no result shown.

SMILES | M1 antagonist | SF-1 act | M1 agonist | RORa activator | D1 allo mod | Htt clearance
O=C(O)C1C2C=CC(C2)C1C(=O)OC1CC2CCC1C2 (centres undefined) | -0.14 | -1 | -1.1 | -6 | -4.9* | nt
O=C(NCCc1c[nH]c2ccccc12)c1cnc2n(c1=O)CCS2 | -0.064 | 48 | -1.3 | 60* | 0.18 | nt
Cc1cccc(-n2ncc3c(NCCCn4ccnc4)ncnc32)c1 | -0.98 | 28 | 0.08 | 42 | -4.1* | nt
Cc1cc(C)nc(Nc2nc3ccccc3[nH]2)n1 | -0.26 | 49 | -0.41 | 15 | 0.074 | -7
COc1ccc(CCNc2cc(-c3ccccc3)nc3ncnn23)cc1 | nt | nt | nt | nt | nt | 16
Cn1ccnc1SCC(=O)Nc1ccc(Oc2ccccc2)cc1 | 1 | 33 | -0.18 | 60* | -0.86 | nt
CC(C)(C)NC(=O)c1ccc2nccnc2c1 | 0.28 | 3 | 0.02 | -20 | -0.057 | nt
Cc1ccc(N2C(=O)c3ccc(C(=O)N4CCN(c5ccccc5F)CC4)cc3C2=O)cc1 | 0.21 | -7 | -0.15 | 7 | -0.049 | nt
Cn1nc(C(F)(F)F)c(C#N)c1N1CCN(c2cccc(C(F)(F)F)c2)CC1 | nt | nt | nt | nt | nt | 33
CCNc1nc(OCCNS(=O)(=O)c2cc(C)ccc2C)nc(N(C)C)n1 | 1.8* | -10 | -0.83 | 6 | 2.8 | nt
CCN(CC)S(=O)(=O)c1ccc(NC(=O)c2ccccn2)cc1 | 0.018 | 55* | -0.48 | 49* | -1.4 | nt
Cc1ccc(NC(=O)c2cc(NC(=O)C3CC=CCC3C(=O)O)ccc2N2CCOCC2)cc1Cl (centres undefined) | nt | nt | nt | nt | nt | 21
COc1ccc(-c2cc(C(F)(F)F)n3nc(N)nc3n2)cc1 | nt | nt | nt | nt | nt | 16
CN(c1ccccc1)S(=O)(=O)c1ccc(C(=O)OCC(=O)N2CCOCC2)cc1 | -0.078 | -11 | -0.0032 | -4 | -0.09 | nt
Cc1c(F)cccc1NC(=O)CSCC(=O)Nc1ccccc1 | nt | nt | nt | nt | nt | i
O=C1c2cccnc2C(=O)N1Cc1ccc(F)cc1 | -0.021 | 4 | 0.1 | 4 | -1.2* | nt
O=C(OCc1ccc(Cl)cc1)c1ccccc1C(=O)c1ccccc1 | nt | nt | nt | nt | nt | 23
Nc1nc2ccc(C(=O)Nc3ccccc3)cc2s1 | 0.4 | 90* | -0.018 | 62* | 0.18 | -38
COc1ccc(N(CC(=O)NC(C)(C)C)S(=O)(=O)c2ccccc2)cc1OC | 0.4 | 0 | -0.67 | -10 | -0.2 | nt
Cn1c(=O)c2c(nc(N3CCNCC3)n2Cc2cccc3ccccc23)n(C)c1=O | 0.15 | 6 | -0.95 | 6 | 0.21 | nt
CCn1c(=O)cc(SCC(=O)NCCCN2CCN(c3ccc(F)cc3)CC2)c2ccccc21 | -2 | -2 | -0.14 | 1 | -3.7* | -7
CCCn1nc(NC(=O)c2cccs2)c2cc3ccccc3nc21 | nt | nt | nt | nt | nt | 21
O=C(Nc1nc2c(s1)CCCC2=O)c1cnccn1 | -0.23 | 41 | -0.56 | 32 | -0.47 | nt
Cc1ccc2c(CC(=O)Nc3sccc3C(N)=O)coc2c1 | -0.46 | 87* | -0.9 | 45 | -1.1 | nt
COc1ccc(OC)c2c(C)cc(N3CCCN(C)CC3)nc12 | -0.46 | nt | 0.14 | nt | nt | nt
SMILES | M1 antagonist | SF-1 act | M1 agonist | RORa activator | D1 allo mod | Htt clearance
O=C(Nc1ccccc1)N1CCC(c2ccccc2)C1 (centres undefined) | 0.36 | 68* | -0.37 | 44 | -0.48 | 8
CCOCCn1c(SCc2ccccc2)nc2c1c(=O)[nH]c(=O)n2C | -0.27 | 2 | 0.15 | 18 | 0.26 | nt
CCCCS(=O)CC(COCc1ccccc1)OC(=O)CSc1nc(C)cc(C)n1 (centres undefined) | 0.11 | -7 | -0.014 | 9 | -0.084 | nt
COc1ccc(NC(=O)c2oc3ccccc3c2C)c(OC)c1 | 0.057 | 58* | -0.075 | 62* | 0.34 | -282
COc1ccccc1Cn1c(-c2ccco2)nc2nc3ccccc3nc21 | 0.011 | 22 | 0.0089 | -2 | 12* | nt
N#Cc1c(-c2ccccc2)nc(SCc2nc(N)nc(N3CCCCC3)n2)[nH]c1=O | 0.45 | -19 | 1.6 | 24 | -3.2* | 42
Cc1cc(C)c2cc(CN(CC3CCCO3)S(=O)(=O)c3ccc4c(c3)OCCO4)c(=O)[nH]c2c1 (centres undefined) | 0.013 | 8 | 0.79 | 17 | nt | 20
CC1(C)NC(=O)N(CCCOc2ccc(Br)cc2Cl)C1=O | 0.63 | 65* | 0.48 | 19 | -0.25 | nt
Cc1oc2cc(O)cc(O)c2c(=O)c1-c1ccc2c(c1)OCCCO2 | 0.45 | 50* | -0.89 | 58* | 0.57 | -91
N#C/C(C(=O)Oc1ccccc1)=C1\C=CC=CN1 | 0.29 | 35 | 0.53 | 58* | 0.57 | nt
COc1ccc(N(C(=O)c2ccco2)S(=O)(=O)c2cc(OC)ccc2OC)cc1 | 1.9* | -5 | 0.081 | -12 | -2.2* | 12
O=C(c1ccc(-c2nnc(-c3ccccc3)o2)cc1)N1CCCCCC1 | -0.22 | 1 | -0.19 | 60* | -0.74 | nt
Cc1ccc(Cn2c(Sc3ncccn3)nc3c2c(=O)[nH]c(=O)n3C)cc1 | 0.41 | 2 | 0.024 | -23 | 1.4 | nt
O=C(Nc1ccccc1)N1CCOCC1 | nt | nt | nt | nt | nt | 3
CN1CCCc2cc(C=O)ccc21 | nt | nt | nt | nt | nt | -37
CCc1[nH]nc2c1C1(CCN(C(=O)c3ccccc3)CC1)C(C#N)=C(N)O2 | 0.29 | -6 | 0.39 | 13 | 0.63 | -10
c1ccc(-c2nnc3sc(-c4ccncc4)nn23)cc1 | -0.013 | 28 | 0.5 | 9 | 1.8 | -8
c1ccc(-c2cn3nc(-c4ccccc4)sc3n2)cc1 | -0.43 | -51 | 0.27 | -24 | -8.2* | nt
O=C(CN(Cc1ccccc1)S(=O)(=O)c1ccc(F)cc1)NCCC1=CCCCC1 | nt | nt | nt | nt | nt | 76*
O=C(NCc1ccccc1Cl)c1cnc2n(c1=O)CCS2 | -0.1 | -4 | -0.36 | 6 | 0.78 | nt
c1ccc(-c2noc(-c3cccc4ccccc34)n2)nc1 | 0.49 | 17 | -0.47 | -11 | -2.8* | 20
COC(=O)C1CCN(C(=O)c2sc3nc(-c4ccc(F)cc4)cn3c2C)CC1 | 0.0063 | 13 | -1.2 | 5 | 1.7 | 6
O=C(CC1Oc2ccccc2NC1=O)NC1CCCC1 (centres undefined) | 0.016 | -3 | -0.9 | 20 | 0.54 | nt
CCOC(=O)N1CCC(NC(=O)CSCc2nc(-c3ccc(OC)c(OC)c3)oc2C)CC1 | 0.088 | 3 | 0.81 | -2 | 1.3 | 31
COc1ccc(NC(=O)c2cc(C3CC3)on2)c(OC)c1 | -0.012 | 56* | 0.0069 | 18 | -0.38 | nt
CN(c1ccccc1)c1nc2ccsc2c(=O)s1 | 0 | 50* | 0.69 | 32 | nt | nt
COc1cccc(CN(C(=O)c2cc3ccccc3oc2=O)C2CC2)c1 | -0.28 | 17 | 0.88 | 52* | -1.8 | -17
Cc1ccc(-n2c(C)cc(C(=O)COC(=O)c3c(C)noc3C)c2C)cc1 | -0.33 | 79* | -1.4 | 2 | 0.31 | nt
CSc1ccc(CNc2ccccn2)cc1 | -1.1 | 17 | -0.34 | 61* | -0.49 | nt
